Activity data for one molecule are collected here from ChEMBL document CHEMBL4354843, “Structure-Based Design of a Potent and Selective Covalent Inhibitor for SRC Kinase That Targets a P-Loop Cysteine” (J Med Chem, 2020).

The structures appear in SMILES notation.

For experiment [1], the system named is Phosphatidylinositol 4,5-bisphosphate 3-kinase catalytic subunit alpha isoform (Homo sapiens), P42336 [E545A]. Briefly: Binding affinity to human partial length PIK3CA E545A mutant (R108 to N1068 residues) expressed in mammalian expression system assessed as residual binding level at 1 uM by Kinomescan method relative to control. In outline:
(§1)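 KinomeScan active site-directed competition binding panel (468 kinases), compound tested at 1 μM. Result expressed as remaining kinase signal versus DMSO control (percent of control).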

Experiment [2] deals with Tyrosine-protein kinase ABL1 (Homo sapiens), P00519 [T315I]. Nature of the experiment: Binding affinity to human phosphorylated ABL1 T315I mutant (S229 to K512 residues) expressed in mammalian expression system assessed as residual binding level at 1 uM by Kinomescan method relative to control. In outline:
(§2)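 Active-site-directed KinomeScan competition binding panel covering 468 kinases, compound tested at 1 μM. Each readout is the kinase signal remaining with compound, expressed as a percentage of the DMSO control. […]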

In experiment [3] the target is Serine/threonine-protein kinase MRCK alpha (Homo sapiens) (UniProt Q5VT25). Briefly: Binding affinity to wild-type human partial length MRCKA (L57 to V418 residues) expressed in bacterial expression system assessed as residual binding level at 1 uM by Kinomescan method relative to control.
Experiment [4] concerns the target Serine/threonine-protein kinase DCLK1 (Homo sapiens) (UniProt O15075). Nature of the experiment: Binding affinity to wild-type human partial length DCAMKL1 (L270 to A662 residues) expressed in mammalian expression system assessed as residual binding level at 1 uM by Kinomescan method relative to control.
In experiment [5] the target is Macrophage colony-stimulating factor 1 receptor (Homo sapiens) (UniProt P07333). Briefly: Binding affinity to wild-type human partial length autoinhibited CSF1R (Y538 to S939 residues) expressed in mammalian expression system assessed as residual binding level at 1 uM by Kinomescan method relative to control. In a few lines:
(§3)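 Active site-directed competition binding panel (KinomeScan, 468 kinases). Test compound at 1 μM. Read-out is kinase binding remaining versus DMSO control, expressed as percent of control. Scores above 35% are treated as weak binding.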

In experiment [6] the target is Phosphatidylinositol 4,5-bisphosphate 3-kinase catalytic subunit delta isoform (Homo sapiens) (UniProt O00329). Briefly: Binding affinity to wild-type human partial length PIK3CD (R108 to Q1044 residues) expressed in mammalian expression system assessed as residual binding level at 1 uM by Kinomescan method relative to control.
The target of experiment [7] is Serine/threonine-protein kinase BRSK2 (Homo sapiens) (UniProt Q8IWQ3). Nature of the experiment: Binding affinity to wild-type human full length BRSK2 (M1 to L674 residues) expressed in bacterial expression system assessed as residual binding level at 1 uM by Kinomescan method relative to control. In outline:
as §2

Experiment [8] deals with Serine/threonine-protein kinase MARK1 (Homo sapiens) (UniProt Q9P0L2). Nature of the experiment: Binding affinity to wild-type human partial length MARK1 (Q30 to T341 residues) expressed in bacterial expression system assessed as residual binding level at 1 uM by Kinomescan method relative to control. In a few lines:
(§4)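 Active-site-directed competition binding panel of 468 kinases (KinomeScan), compound at 1 μM. The read-out is kinase remaining bound, given as a percentage of the DMSO control. […]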

In experiment [9] the target is Protein kinase C eta type (Homo sapiens) (UniProt P24723). Briefly: Binding affinity to wild-type human partial length PRKCH (S324 to P683 residues) expressed in bacterial expression system assessed as residual binding level at 1 uM by Kinomescan method relative to control.
Sequence of Protein kinase C eta type (Homo sapiens) (P24723 whole entry, the tested form may be a part): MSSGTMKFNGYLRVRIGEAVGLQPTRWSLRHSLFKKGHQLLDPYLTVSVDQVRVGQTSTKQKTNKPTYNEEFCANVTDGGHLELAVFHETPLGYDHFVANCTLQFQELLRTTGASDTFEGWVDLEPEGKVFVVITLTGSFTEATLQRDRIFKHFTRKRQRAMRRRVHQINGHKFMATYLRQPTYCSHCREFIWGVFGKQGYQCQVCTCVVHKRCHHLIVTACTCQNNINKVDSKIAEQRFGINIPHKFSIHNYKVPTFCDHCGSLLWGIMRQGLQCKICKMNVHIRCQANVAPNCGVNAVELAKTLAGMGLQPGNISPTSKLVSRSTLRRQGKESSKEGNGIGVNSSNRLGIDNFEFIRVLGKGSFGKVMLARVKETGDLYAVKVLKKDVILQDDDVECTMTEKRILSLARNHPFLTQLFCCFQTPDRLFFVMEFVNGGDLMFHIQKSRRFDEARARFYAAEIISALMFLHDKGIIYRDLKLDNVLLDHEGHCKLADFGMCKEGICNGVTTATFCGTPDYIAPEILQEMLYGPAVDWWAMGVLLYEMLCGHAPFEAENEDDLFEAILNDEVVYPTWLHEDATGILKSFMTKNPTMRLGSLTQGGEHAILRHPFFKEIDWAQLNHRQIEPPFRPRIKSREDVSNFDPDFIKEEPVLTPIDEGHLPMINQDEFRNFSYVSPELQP
Experiment [10] has as its target Protein kinase C theta type (Homo sapiens) (UniProt Q04759). Briefly: Binding affinity to wild-type human partial length PRKCQ (L350 to S706 residues) expressed in bacterial expression system assessed as residual binding level at 1 uM by Kinomescan method relative to control. In a few lines:
as §4

Experiment [11] addresses Serine/threonine-protein kinase ULK2 (Homo sapiens) (UniProt Q8IYT8). Nature of the experiment: Binding affinity to wild-type human partial length ULK2 (M1 to S301 residues) expressed in mammalian expression system assessed as residual binding level at 1 uM by Kinomescan method relative to control.
Experiment [12] concerns the target Casein kinase I isoform alpha-like (Homo sapiens) (UniProt Q8N752). Nature of the experiment: Binding affinity to wild-type human full length CSNK1A1L (M1 to N337 residues) expressed in bacterial expression system assessed as residual binding level at 1 uM by Kinomescan method relative to control. In a few lines: as §2
The target in experiment [13] is Cyclin-dependent kinase 11B (Homo sapiens) (UniProt P21127). Briefly: Binding affinity to wild-type human partial length CDC2L1 (P353 to G692 residues) expressed in bacterial expression system assessed as residual binding level at 1 uM by Kinomescan method relative to control.
The target of experiment [14] is Serine/threonine-protein kinase Sgk2 (Homo sapiens) (UniProt Q9HBY8). Briefly: Binding affinity to wild-type human partial length SGK2 (L54 to C427 residues) expressed in mammalian expression system assessed as residual binding level at 1 uM by Kinomescan method relative to control.
Sequence of Serine/threonine-protein kinase Sgk2 (Homo sapiens) (Q9HBY8 whole entry, the tested form may be a part): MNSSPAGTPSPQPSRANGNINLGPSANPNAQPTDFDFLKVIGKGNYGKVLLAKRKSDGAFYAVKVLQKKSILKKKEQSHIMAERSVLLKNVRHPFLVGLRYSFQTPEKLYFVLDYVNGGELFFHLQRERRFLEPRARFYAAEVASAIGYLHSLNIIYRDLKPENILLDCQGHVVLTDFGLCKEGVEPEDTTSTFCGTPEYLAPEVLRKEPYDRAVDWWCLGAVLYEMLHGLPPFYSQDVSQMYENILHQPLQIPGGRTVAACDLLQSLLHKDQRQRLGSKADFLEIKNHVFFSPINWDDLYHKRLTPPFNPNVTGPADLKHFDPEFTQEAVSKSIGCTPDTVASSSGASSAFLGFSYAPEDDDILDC
The target in experiment [15] is Fibroblast growth factor receptor 3 (Homo sapiens) (UniProt P22607). Nature of the experiment: Binding affinity to wild-type human partial length FGFR3 (R442 to S771 residues) expressed in bacterial expression system assessed as residual binding level at 1 uM by Kinomescan method relative to control.
The target in experiment [16] is Serine/threonine-protein kinase ULK1 (Homo sapiens) (UniProt O75385). Briefly: Binding affinity to wild-type human partial length ULK1 (M1 to T309 residues) expressed in mammalian expression system assessed as residual binding level at 1 uM by Kinomescan method relative to control.
In experiment [17] the test system is Mast/stem cell growth factor receptor Kit (Homo sapiens), P10721 [L576P]. Nature of the experiment: Binding affinity to human partial length KIT L576P mutant (Y545 to D952 residues) expressed in bacterial expression system assessed as residual binding level at 1 uM by Kinomescan method relative to control. In a few lines: as §1
For experiment [18], the target named is Insulin-like growth factor 1 receptor (Homo sapiens) (UniProt P08069). Nature of the experiment: Binding affinity to wild-type human partial length IGF1R (L972 to D1294 residues) expressed in bacterial expression system assessed as residual binding level at 1 uM by Kinomescan method relative to control.
Sequence of Insulin-like growth factor 1 receptor (Homo sapiens) (P08069 31-736 limits assumed): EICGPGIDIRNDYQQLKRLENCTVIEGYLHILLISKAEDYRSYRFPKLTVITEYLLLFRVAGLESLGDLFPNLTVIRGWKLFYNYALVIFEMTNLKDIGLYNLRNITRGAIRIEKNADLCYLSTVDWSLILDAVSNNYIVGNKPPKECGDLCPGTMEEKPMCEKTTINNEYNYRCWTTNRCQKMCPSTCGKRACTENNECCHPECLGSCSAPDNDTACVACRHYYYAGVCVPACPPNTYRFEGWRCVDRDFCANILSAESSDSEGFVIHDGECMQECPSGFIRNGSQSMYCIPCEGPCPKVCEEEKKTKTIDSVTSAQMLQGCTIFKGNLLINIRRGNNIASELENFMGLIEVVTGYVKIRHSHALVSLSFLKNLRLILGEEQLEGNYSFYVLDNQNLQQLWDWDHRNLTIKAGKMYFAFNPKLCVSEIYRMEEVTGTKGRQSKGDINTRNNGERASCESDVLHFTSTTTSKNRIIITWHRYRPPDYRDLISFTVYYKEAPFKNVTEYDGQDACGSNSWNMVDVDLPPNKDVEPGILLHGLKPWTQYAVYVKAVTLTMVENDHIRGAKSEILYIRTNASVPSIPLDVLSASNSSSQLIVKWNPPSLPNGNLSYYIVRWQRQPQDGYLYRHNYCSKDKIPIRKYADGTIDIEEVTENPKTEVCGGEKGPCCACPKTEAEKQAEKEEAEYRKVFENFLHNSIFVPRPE
Sequence of Insulin-like growth factor 1 receptor (Homo sapiens) (P08069 741-1367 limits assumed): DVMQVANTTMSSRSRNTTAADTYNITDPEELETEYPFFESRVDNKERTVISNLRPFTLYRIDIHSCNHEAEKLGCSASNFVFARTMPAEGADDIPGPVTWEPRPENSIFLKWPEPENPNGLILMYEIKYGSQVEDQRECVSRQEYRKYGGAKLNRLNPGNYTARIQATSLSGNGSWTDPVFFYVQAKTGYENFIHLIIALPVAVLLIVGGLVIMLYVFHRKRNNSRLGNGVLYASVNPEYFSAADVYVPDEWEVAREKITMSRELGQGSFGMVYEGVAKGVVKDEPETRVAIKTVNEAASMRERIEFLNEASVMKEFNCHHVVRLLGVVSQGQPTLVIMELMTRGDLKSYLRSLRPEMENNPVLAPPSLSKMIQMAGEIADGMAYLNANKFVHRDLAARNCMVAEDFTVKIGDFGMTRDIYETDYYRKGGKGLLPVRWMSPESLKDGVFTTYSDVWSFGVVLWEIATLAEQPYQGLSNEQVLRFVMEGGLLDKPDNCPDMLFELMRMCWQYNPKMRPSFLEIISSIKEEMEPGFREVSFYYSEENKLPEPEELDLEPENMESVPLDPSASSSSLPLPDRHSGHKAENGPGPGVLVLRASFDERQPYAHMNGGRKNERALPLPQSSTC
The target in experiment [19] is Casein kinase I isoform delta (Homo sapiens) (UniProt P48730). Nature of the experiment: Binding affinity to wild-type human full length CSNK1D (M1 to K409 residues) expressed in bacterial expression system assessed as residual binding level at 1 uM by Kinomescan method relative to control. In outline:
as §2

Experiment [20] has as its system Receptor-type tyrosine-protein kinase FLT3 (Homo sapiens), P36888 [D835Y]. Briefly: Binding affinity to human partial length FLT3 D835Y mutant (Q580 to Y969 residues) expressed in bacterial expression system assessed as residual binding level at 1 uM by Kinomescan method relative to control. In outline: as §1
The target of experiment [21] is Serine/threonine-protein kinase SIK1 (Homo sapiens) (UniProt P57059). Briefly: Binding affinity to wild-type human partial length SIK (M1 to Y304 residues) expressed in bacterial expression system assessed as residual binding level at 1 uM by Kinomescan method relative to control. In a few lines:
as §3

Sequence of Serine/threonine-protein kinase DCLK1 (Homo sapiens) (O15075 whole entry, the tested form may be a part): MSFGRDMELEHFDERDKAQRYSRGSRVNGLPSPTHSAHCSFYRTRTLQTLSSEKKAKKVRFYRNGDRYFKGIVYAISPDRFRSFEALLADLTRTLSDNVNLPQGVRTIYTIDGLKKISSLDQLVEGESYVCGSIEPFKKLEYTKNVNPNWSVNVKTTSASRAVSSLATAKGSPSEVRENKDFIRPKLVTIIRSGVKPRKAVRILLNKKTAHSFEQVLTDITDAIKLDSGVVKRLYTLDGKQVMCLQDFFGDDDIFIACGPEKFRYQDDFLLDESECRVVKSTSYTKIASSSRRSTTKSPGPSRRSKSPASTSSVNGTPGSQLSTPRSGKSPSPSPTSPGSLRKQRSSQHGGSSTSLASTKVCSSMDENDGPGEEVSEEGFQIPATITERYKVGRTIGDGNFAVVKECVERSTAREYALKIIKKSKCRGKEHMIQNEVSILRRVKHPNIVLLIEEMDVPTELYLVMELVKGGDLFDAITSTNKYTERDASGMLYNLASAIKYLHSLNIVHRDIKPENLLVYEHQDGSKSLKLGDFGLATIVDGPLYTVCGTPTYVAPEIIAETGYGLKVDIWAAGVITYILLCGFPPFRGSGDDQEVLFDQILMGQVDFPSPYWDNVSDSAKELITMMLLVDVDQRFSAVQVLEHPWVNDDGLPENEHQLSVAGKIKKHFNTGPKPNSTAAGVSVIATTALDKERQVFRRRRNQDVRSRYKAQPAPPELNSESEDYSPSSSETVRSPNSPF
Sequence of Serine/threonine-protein kinase ULK2 (Homo sapiens) (Q8IYT8 whole entry, the tested form may be a part, canonical isoform): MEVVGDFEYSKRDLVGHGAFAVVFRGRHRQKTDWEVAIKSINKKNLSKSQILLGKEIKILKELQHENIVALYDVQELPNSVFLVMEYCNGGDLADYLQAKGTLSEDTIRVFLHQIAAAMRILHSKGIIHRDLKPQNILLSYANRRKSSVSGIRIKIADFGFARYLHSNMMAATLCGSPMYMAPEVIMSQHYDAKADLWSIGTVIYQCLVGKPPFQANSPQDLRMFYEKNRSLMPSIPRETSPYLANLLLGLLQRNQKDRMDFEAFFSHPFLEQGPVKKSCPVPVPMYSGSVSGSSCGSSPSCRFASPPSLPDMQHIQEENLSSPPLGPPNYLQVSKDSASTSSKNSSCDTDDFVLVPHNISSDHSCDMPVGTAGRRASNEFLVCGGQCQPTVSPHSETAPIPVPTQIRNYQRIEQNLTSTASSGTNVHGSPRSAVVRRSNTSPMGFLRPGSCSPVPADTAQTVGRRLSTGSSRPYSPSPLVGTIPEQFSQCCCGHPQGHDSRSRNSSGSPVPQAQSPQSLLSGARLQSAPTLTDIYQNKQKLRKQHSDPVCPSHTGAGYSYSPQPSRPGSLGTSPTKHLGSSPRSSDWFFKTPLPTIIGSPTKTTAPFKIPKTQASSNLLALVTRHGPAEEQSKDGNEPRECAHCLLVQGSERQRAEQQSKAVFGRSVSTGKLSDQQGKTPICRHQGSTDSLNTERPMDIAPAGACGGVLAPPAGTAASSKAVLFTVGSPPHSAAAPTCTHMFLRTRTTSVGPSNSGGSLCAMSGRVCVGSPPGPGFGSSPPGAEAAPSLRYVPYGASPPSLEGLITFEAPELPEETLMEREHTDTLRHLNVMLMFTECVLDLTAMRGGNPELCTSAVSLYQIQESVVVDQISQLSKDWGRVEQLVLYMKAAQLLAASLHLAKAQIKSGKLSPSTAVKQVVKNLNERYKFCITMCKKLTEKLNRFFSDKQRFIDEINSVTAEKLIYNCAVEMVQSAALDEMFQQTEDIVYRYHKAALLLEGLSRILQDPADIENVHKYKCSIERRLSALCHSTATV
Sequence of Serine/threonine-protein kinase SIK1 (Homo sapiens) (P57059 whole entry, the tested form may be a part): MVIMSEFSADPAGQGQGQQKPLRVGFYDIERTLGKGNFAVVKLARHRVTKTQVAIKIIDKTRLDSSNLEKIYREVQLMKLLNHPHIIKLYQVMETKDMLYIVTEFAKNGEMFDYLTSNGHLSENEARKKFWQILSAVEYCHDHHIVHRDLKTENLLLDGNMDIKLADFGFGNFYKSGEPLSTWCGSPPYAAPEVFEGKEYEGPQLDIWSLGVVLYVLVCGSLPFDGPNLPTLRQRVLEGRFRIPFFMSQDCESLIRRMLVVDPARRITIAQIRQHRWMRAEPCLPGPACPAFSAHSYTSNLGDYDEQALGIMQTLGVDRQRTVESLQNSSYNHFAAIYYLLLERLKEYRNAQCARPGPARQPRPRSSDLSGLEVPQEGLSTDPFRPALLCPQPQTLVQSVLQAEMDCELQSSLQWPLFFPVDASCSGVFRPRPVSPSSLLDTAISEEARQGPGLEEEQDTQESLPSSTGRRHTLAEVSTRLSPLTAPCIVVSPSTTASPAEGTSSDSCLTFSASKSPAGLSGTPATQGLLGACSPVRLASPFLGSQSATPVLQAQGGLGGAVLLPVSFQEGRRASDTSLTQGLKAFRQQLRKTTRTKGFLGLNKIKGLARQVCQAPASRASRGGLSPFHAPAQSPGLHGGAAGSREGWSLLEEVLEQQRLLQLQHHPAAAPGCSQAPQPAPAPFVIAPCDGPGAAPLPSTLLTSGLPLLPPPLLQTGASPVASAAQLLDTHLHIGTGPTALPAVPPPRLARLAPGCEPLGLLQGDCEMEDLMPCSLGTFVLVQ

For `C=CC(=O)Nc1ccccc1Nc1nc(Nc2ccc(N3CCN(C)CC3)cc2)ncc1C(=O)Nc1c(C)cccc1Cl`, the Activity amounted to 94% in [1]; 100% in [2]; 100% in experiment [3]; 100% in experiment [4]; 79% in experiment [5]; 100% in [6]. Also, the Activity in experiment [7] came out at 100%; in experiment [8], 99%; in [9], 100%; in [10], 86%; in experiment [11] it was 100%; in experiment [12], 100%. Further, the Activity in experiment [13] is 100%; in experiment [14], 100%; in experiment [15], 100%; in experiment [16] it was 100%; in experiment [17], 65%; in [18] it was 100%. Besides, the Activity was 100% in experiment [19], 100% in experiment [20] and 1% in experiment [21].
